Among the data in article PMC9310269 (Journal for Immunotherapy of Cancer, 2022) are tumor growth inhibition values, retold here.

The subject of this experiment is MC38-hPD-L1 tumors. The experiment can be described thus: MC38-hPD-L1 tumor model in humanized PD-1 mice. The note with it: 10 mg/kg i.p.; p<0.001. It is filed as in vivo, mouse. Summed up:
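Male C57BL/6N humanized PD-1 mice receive 1×10^6 MC38-hPD-L1 cells s.c. in the right flank. At day 12 (~60 mm3) they are randomized into 3 groups (N=6). Dosing is 10 mg/kg i.p. daily for 10 doses, or atezolizumab 10 mg/kg i.p. three times weekly, both over days 12–22. Tumour (X2Y0.5, caliper) and body weight are measured every 3 days. At day 30, tumours are enzymatically digested and analysed by flow cytometry.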

As for “atezolizumab: clinically relevant anti-PD-L1 antibody control in vivo”, the tumor growth inhibition result is reported as “significant”.
